Test results taken from ChEMBL document CHEMBL4393705, “New chalcone-sulfonamide hybrids exhibiting anticancer and antituberculosis activity” (Eur J Med Chem, 2019).

What was measured:
Staphylococcus aureus = test: Antibacterial activity against Staphylococcus aureus measured every 120 mins for 36 hrs by LB broth two-fold serial dilution method; type: functional
How it was run: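 Panel of 12 laboratory and clinical S. aureus strains with varied drug-susceptibility patterns. Compounds were two-fold serially diluted in LB broth from a maximum of 32 mg/L. Growth was followed by OD600 every 120 min for 36 h. Vancomycin was the positive control, and runs were in duplicate.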

HCC 2998 = test: Anticancer activity against human HCC2998 cells assessed as cell growth inhibition measured after 48 hrs by SRB assay; type: functional; conditions: HCC 2998, 48 h
How it was run: (§1)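 NCI-60 five-dose screen at 100, 10, 1.0, 0.1 and 0.01 µM final. Cells in RPMI-1640 with 5% FBS and 2 mM glutamine were seeded 24 h ahead at 37°C, 5% CO2. Compound exposure was 48 h, followed by TCA fixation and SRB staining, read at 515 nm. GI50 is the concentration giving 50% lower net protein increase than control, using time-zero plates.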

HL-60 = test: Anticancer activity against human HL60 cells assessed as cell growth inhibition measured after 48 hrs by SRB assay; type: functional; conditions: HL-60, 48 h; for CC50: read-out: LC50 (the source's name); how it was run: as §1
RPMI-8226 = test: Anticancer activity against human RPMI8226 cells assessed as cell growth inhibition measured after 48 hrs by SRB assay; type: functional; conditions: RPMI-8226, 48 h; for CC50: read-out: LC50 (the source's name); how it was run: as §1
SR = test: Anticancer activity against human SR cells assessed as cell growth inhibition measured after 48 hrs by SRB assay; type: functional
How it was run: (§2)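 NCI 60-cell screen, five-dose mode at 100, 10, 1.0, 0.1 and 0.01 µM. Cells grown in RPMI-1640 with 5% FBS and 2 mM L-glutamine, seeded and held 24 h at 37°C, 5% CO2, then exposed for 48 h. Fixed with cold TCA (10% final), stained with 0.4% SRB and read at 515 nm. Time-zero plates were used. GI50 is the concentration giving 50% lower net protein increase than control.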

EKVX = test: Anticancer activity against human EKVX cells assessed as cell growth inhibition measured after 48 hrs by SRB assay; type: functional; how it was run: as §1
HOP-62 = test: Anticancer activity against human HOP62 cells assessed as cell growth inhibition measured after 48 hrs by SRB assay; type: functional; conditions: HOP-62, 48 h; how it was run: as §1
NCI-H23 = test: Anticancer activity against human NCI-H23 cells assessed as cell growth inhibition measured after 48 hrs by SRB assay; type: functional; conditions: NCI-H23, 48 h; how it was run: as §1
HT-29 = test: Anticancer activity against human HT-29 cells assessed as cell growth inhibition measured after 48 hrs by SRB assay; type: functional; conditions: HT-29, 48 h; how it was run: as §1
SW-620 = test: Anticancer activity against human SW620 cells assessed as cell growth inhibition measured after 48 hrs by SRB assay; type: functional; conditions: SW-620, 48 h; for CC50: read-out: LC50 (the source's name); how it was run: as §2
SF-268 = test: Anticancer activity against human SF268 cells assessed as cell growth inhibition measured after 48 hrs by SRB assay; type: functional; conditions: SF-268, 48 h; how it was run: as §1
SF-539 = test: Anticancer activity against human SF539 cells assessed as cell growth inhibition measured after 48 hrs by SRB assay; type: functional; conditions: SF-539, 48 h; for CC50: read-out: LC50 (the source's name); how it was run: as §2
SNB-19 = test: Anticancer activity against human SNB19 cells assessed as cell growth inhibition measured after 48 hrs by SRB assay; type: functional; conditions: SNB-19, 48 h; how it was run: as §2
U-251 = test: Anticancer activity against human U251 cells assessed as cell growth inhibition measured after 48 hrs by SRB assay; type: functional; conditions: U-251, 48 h; how it was run: as §2
SK-MEL-2 = test: Anticancer activity against human SK-MEL-2 cells assessed as cell growth inhibition measured after 48 hrs by SRB assay; type: functional; conditions: SK-MEL-2, 48 h; for CC50: read-out: LC50 (the source's name); how it was run: as §2
SK-MEL-28 = test: Anticancer activity against human SK-MEL-28 cells assessed as cell growth inhibition measured after 48 hrs by SRB assay; type: functional; conditions: SK-MEL-28, 48 h; for CC50: read-out: LC50 (the source's name); how it was run: as §2
SK-MEL-5 = test: Anticancer activity against human SK-MEL-5 cells assessed as cell growth inhibition measured after 48 hrs by SRB assay; type: functional; conditions: SK-MEL-5, 48 h; for CC50: read-out: LC50 (the source's name); how it was run: as §2
UACC-257 = test: Anticancer activity against human UACC257 cells assessed as cell growth inhibition measured after 48 hrs by SRB assay; type: functional; conditions: UACC-257, 48 h; for CC50: read-out: LC50 (the source's name); how it was run: as §2
UACC-62 = test: Anticancer activity against human UACC62 cells assessed as cell growth inhibition measured after 48 hrs by SRB assay; type: functional; conditions: UACC-62, 48 h; for CC50: read-out: LC50 (the source's name); how it was run: as §2
IGROV-1 = test: Anticancer activity against human IGROV1 cells assessed as cell growth inhibition measured after 48 hrs by SRB assay; type: functional; conditions: IGROV-1, 48 h; how it was run: as §1
OVCAR-3 = test: Anticancer activity against human OVCAR3 cells assessed as cell growth inhibition measured after 48 hrs by SRB assay; type: functional; conditions: OVCAR-3, 48 h; how it was run: as §1
OVCAR-5 = test: Anticancer activity against human OVCAR5 cells assessed as cell growth inhibition measured after 48 hrs by SRB assay; type: functional; conditions: OVCAR-5, 48 h; for CC50: read-out: LC50 (the source's name); how it was run: as §1
NCI/ADR-RES = test: Anticancer activity against human NCI/ADR-RES cells assessed as cell growth inhibition measured after 48 hrs by SRB assay; type: functional; how it was run: as §1
ACHN = test: Anticancer activity against human ACHN cells assessed as cell growth inhibition measured after 48 hrs by SRB assay; type: functional; conditions: for CC50: read-out: LC50 (the source's name); how it was run: as §1
SN12C = test: Anticancer activity against human SN12C cells assessed as cell growth inhibition measured after 48 hrs by SRB assay; type: functional; how it was run: as §2
NIH3T3 = test: Cytotoxicity against mouse 3T3 cells assessed as cell viability measured after 48 hrs by MTT assay; type: cell-based; conditions: nih3t3, 48 h
How it was run: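 3T3 fibroblasts in DMEM with 10% FBS and penicillin-streptomycin, seeded at 10^4 cells/well 24 h prior. Exposed 48 h to two-fold serial dilutions from a 100 mg/mL DMSO stock. MTT (5 mg/mL in PBS) added for 1.5 h, formazan dissolved in DMSO, read at 530 nm. Duplicate runs on different days. Value interpolated between DMSO (100%) and cycloheximide (0%) controls.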

[1] = test system: Mycolicibacterium smegmatis; test: Antibacterial activity against Mycobacterium smegmatis MC2 155 measured after 48 hrs by agar dilution SPOTi assay; type: functional; conditions: MC2 155, 48 h
How it was run: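 SPOTi agar dilution on Middlebrook 7H10 without OADC. Cells were passaged in Middlebrook 7H9 and then spotted. Compounds were tested at 100, 50, 20, 10 and 5 mg/L, with kanamycin as positive control. Plates were incubated 48 h at 37°C. MIC was taken as the lowest concentration with no visible growth.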

COc1ccc(C(=O)/C=C/c2ccc(Cl)cc2)cc1S(N)(=O)=O
MIC (Staphylococcus aureus): > 57 µM | GI50 (HCC 2998): 1780 nM | LC50 (HCC 2998): 7.48 µM | GI50 (HL-60): 3.08 µM | CC50 (HL-60): > 100 µM | GI50 (RPMI-8226): 2610 nM | CC50 (RPMI-8226): > 100 µM | GI50 (SR): 860 nM | LC50 (concentration giving 50% net cell kill) (SR): > 100 µM | GI50 (EKVX): 4.56 µM | LC50 (concentration killing 50% of cells) (EKVX): 50.5 µM | GI50 (HOP-62): 2510 nM | LC50 (HOP-62): 31.2 µM | GI50 (NCI-H23): 2540 nM | LC50 (NCI-H23): 40.9 µM | GI50 (HT-29): 3.26 µM | LC50 (concentration giving 50% net cell kill) (HT-29): 84 µM | GI50 (SW-620): 1760 nM | CC50 (SW-620): 8.45 µM | GI50 (SF-268): 3130 nM | LC50 (concentration giving 50% net cell kill) (SF-268): 38.3 µM | GI50 (SF-539): 1600 nM | CC50 (SF-539): 6.82 µM | GI50 (SNB-19): 3100 nM | LC50 (SNB-19): 33.4 µM | GI50 (U-251): 1960 nM | LC50 (U-251): 9.33 µM | GI50 (SK-MEL-2): 12.4 µM | CC50 (SK-MEL-2): 53.2 µM | GI50 (SK-MEL-28): 3240 nM | CC50 (SK-MEL-28): 37.2 µM | GI50 (SK-MEL-5): 5.69 µM | CC50 (SK-MEL-5): 42.7 µM | GI50 (UACC-257): 12.2 µM | CC50 (UACC-257): 50.8 µM | GI50 (UACC-62): 4.88 µM | CC50 (UACC-62): 44.8 µM | GI50 (IGROV-1): 2670 nM | LC50 (concentration giving 50% net cell kill) (IGROV-1): 48.1 µM | GI50 (OVCAR-3): 2040 nM | LC50 (OVCAR-3): 9.7 µM | GI50 (OVCAR-5): 3080 nM | CC50 (OVCAR-5): 44.9 µM | GI50 (NCI/ADR-RES): 3.64 µM | LC50 (NCI/ADR-RES): > 100 µM | GI50 (ACHN): 1940 nM | CC50 (ACHN): 8.75 µM | GI50 (SN12C): 2.72 µM | LC50 (concentration giving 50% net cell kill) (SN12C): 31.5 µM | LC50 (NIH3T3): 4.1 µM | MIC [1]: > 175 µM

COc1ccc(C(=O)/C=C/c2ccc(Cl)cc2)cc1S(=O)(=O)Nc1c(N)nc(SC)[nH]c1=O
MIC (Staphylococcus aureus): > 57 µM | GI50 (HCC 2998): 1920 nM | LC50 (HCC 2998): 6.5 µM | GI50 (HL-60): 3.2 µM | CC50 (HL-60): > 100 µM | GI50 (RPMI-8226): 2170 nM | CC50 (RPMI-8226): > 100 µM | GI50 (SR): 3570 nM | LC50 (concentration giving 50% net cell kill) (SR): > 100 µM | GI50 (EKVX): 3.94 µM | LC50 (concentration killing 50% of cells) (EKVX): 80.3 µM | GI50 (HOP-62): 1810 nM | LC50 (HOP-62): 8.7 µM | GI50 (NCI-H23): 2530 nM | LC50 (NCI-H23): 40.4 µM | GI50 (HT-29): 2.93 µM | LC50 (concentration giving 50% net cell kill) (HT-29): 45.3 µM | GI50 (SW-620): 1580 nM | CC50 (SW-620): 28.3 µM | GI50 (SF-268): 2690 nM | LC50 (concentration giving 50% net cell kill) (SF-268): 36.1 µM | GI50 (SF-539): 2100 nM | CC50 (SF-539): 15.1 µM | GI50 (SNB-19): 2520 nM | LC50 (SNB-19): 32.2 µM | GI50 (U-251): 1580 nM | LC50 (U-251): 6.16 µM | GI50 (SK-MEL-2): 12.8 µM | CC50 (SK-MEL-2): 61.1 µM | GI50 (SK-MEL-28): 2100 nM | CC50 (SK-MEL-28): 17 µM | GI50 (SK-MEL-5): 2.72 µM | CC50 (SK-MEL-5): 32 µM | GI50 (UACC-257): 8.27 µM | CC50 (UACC-257): 50.1 µM | GI50 (UACC-62): 2.33 µM | CC50 (UACC-62): 27.4 µM | GI50 (IGROV-1): 3250 nM | LC50 (concentration giving 50% net cell kill) (IGROV-1): 80.2 µM | GI50 (OVCAR-3): 1940 nM | LC50 (OVCAR-3): 8 µM | GI50 (OVCAR-5): 2830 nM | CC50 (OVCAR-5): 38.2 µM | GI50 (NCI/ADR-RES): 40.1 µM | LC50 (NCI/ADR-RES): > 100 µM | GI50 (ACHN): 3230 nM | CC50 (ACHN): 36.5 µM | GI50 (SN12C): 3.45 µM | LC50 (concentration giving 50% net cell kill) (SN12C): 73.4 µM | LC50 (NIH3T3): 13 µM | MIC [1]: > 175 µM
